Measurements reported in ChEMBL document CHEMBL2331093, “Synthesis and biological evaluation of novel propargyl amines as potential fluorine-18 labeled radioligands for detection of MAO-B activity” (Bioorg Med Chem, 2013).
pIC50: −log10 of the molar value.

How the values were obtained:
[1] = Drug uptake in human caudate nucleus at 4 MBq/200 ml after 90 mins by in vitro autoradiography in presence of MAO-B inhibitor rasagiline; assay type: ADME, tissue-based; conditions: 1.5 h
Method in brief: (§1)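 In vitro autoradiography with the fluorine-18 labeled radioligand on human postmortem brain tissue sections.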

[2] = Drug uptake in human hippocampus at 4 MBq/200 ml after 90 mins by in vitro autoradiography; assay type: ADME, tissue-based; conditions: 1.5 h; method in brief: as §1
[3] = Drug uptake in human thalamus at 4 MBq/200 ml after 90 mins by in vitro autoradiography in presence of MAO-B inhibitor rasagiline; assay type: ADME, tissue-based; conditions: 1.5 h; method in brief: as §1
[4] = Drug uptake in human caudate nucleus at 4 MBq/200 ml after 90 mins by in vitro autoradiography; assay type: ADME, tissue-based; conditions: 1.5 h; method in brief: as §1
[5] = Drug uptake in cynomolgus monkey cortex at 168 MBq, iv by PET imaging; assay type: ADME, organism-based, Macaca fascicularis; conditions: in vivo
Method in brief: (§2)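 PET brain imaging in a cynomolgus monkey after injection of the fluorine-18 labeled radioligand; regional radioactivity uptake expressed as %SUV over time post injection.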

Plasma [6] = assay: Metabolic stability in cynomolgus monkey plasma assessed as metabolite M1 retention time at 168 MBq, iv by HPLC analysis; assay type: ADME, organism-based, Macaca fascicularis; conditions: in vivo
Plasma [7] = assay: Metabolic stability in cynomolgus monkey plasma assessed as metabolite M2 retention time at 168 MBq, iv by HPLC analysis; assay type: ADME, organism-based, Macaca fascicularis; conditions: in vivo
[8] = Drug uptake in human hippocampus at 4 MBq/200 ml after 90 mins by in vitro autoradiography in presence of MAO-A ligand pirlindole; assay type: ADME, tissue-based; conditions: 1.5 h; method in brief: as §1
[9] = Metabolic stability in cynomolgus monkey plasma assessed as parent compound at 168 MBq, iv after 120 mins by HPLC analysis; assay type: ADME, organism-based, Macaca fascicularis; conditions: read-out: Stability
[10] = Drug uptake in human thalamus at 4 MBq/200 ml after 90 mins by in vitro autoradiography in presence of MAO-B inhibitor L-deprenyl; assay type: ADME, tissue-based; conditions: 1.5 h; method in brief: as §1
[11] = Drug uptake in human putamen at 4 MBq/200 ml after 90 mins by in vitro autoradiography in presence of MAO-A ligand pirlindole; assay type: ADME, tissue-based; conditions: 1.5 h; method in brief: as §1
[12] = Drug uptake in human caudate nucleus at 4 MBq/200 ml after 90 mins by in vitro autoradiography in presence of MAO-A ligand pirlindole; assay type: ADME, tissue-based; conditions: 1.5 h; method in brief: as §1
Plasma [13] = assay: Metabolic stability in cynomolgus monkey plasma assessed as metabolite M4 retention time at 168 MBq, iv by HPLC analysis; assay type: ADME, organism-based, Macaca fascicularis; conditions: in vivo
[14] = Drug uptake in human thalamus at 4 MBq/200 ml after 90 mins by in vitro autoradiography; assay type: ADME, tissue-based; conditions: 1.5 h; method in brief: as §1
[15] = Drug uptake in human putamen at 4 MBq/200 ml after 90 mins by in vitro autoradiography in presence of MAO-B inhibitor L-deprenyl; assay type: ADME, tissue-based; conditions: 1.5 h; method in brief: as §1
Plasma [16] = assay: Metabolic stability in cynomolgus monkey plasma assessed as metabolite M3 retention time at 168 MBq, iv by HPLC analysis; assay type: ADME, organism-based, Macaca fascicularis; conditions: in vivo
[17] = Drug uptake in human caudate nucleus at 4 MBq/200 ml after 90 mins by in vitro autoradiography in presence of MAO-B inhibitor L-deprenyl; assay type: ADME, tissue-based; conditions: 1.5 h; method in brief: as §1
[18] = Drug uptake in cynomolgus monkey cerebellum at 168 MBq, iv by PET imaging; assay type: ADME, organism-based, Macaca fascicularis; conditions: in vivo; method in brief: as §2
[19] = Drug uptake in human putamen at 4 MBq/200 ml after 90 mins by in vitro autoradiography in presence of MAO-B inhibitor rasagiline; assay type: ADME, tissue-based; conditions: 1.5 h; method in brief: as §1
Thalamus = assay: Drug uptake in cynomolgus monkey thalamus at 168 MBq, iv by PET imaging; assay type: ADME, organism-based, Macaca fascicularis; conditions: in vivo; method in brief: as §2
[20] = Drug uptake in human hippocampus at 4 MBq/200 ml after 90 mins by in vitro autoradiography in presence of MAO-B inhibitor rasagiline; assay type: ADME, tissue-based; conditions: 1.5 h; method in brief: as §1
[21] = Metabolic stability in cynomolgus monkey plasma assessed as parent compound at 168 MBq, iv after 45 mins by HPLC analysis; assay type: ADME, organism-based, Macaca fascicularis; conditions: read-out: Stability
Plasma [22] = assay: Metabolic stability in cynomolgus monkey plasma assessed as metabolite M5 retention time at 168 MBq, iv by HPLC analysis; assay type: ADME, organism-based, Macaca fascicularis; conditions: in vivo
[23] = Drug uptake in cynomolgus monkey striatum at 168 MBq, iv by PET imaging; assay type: ADME, organism-based, Macaca fascicularis; conditions: in vivo; method in brief: as §2
[24] = Drug uptake in human thalamus at 4 MBq/200 ml after 90 mins by in vitro autoradiography in presence of MAO-A ligand pirlindole; assay type: ADME, tissue-based; conditions: 1.5 h; method in brief: as §1
[25] = Drug uptake in human putamen at 4 MBq/200 ml after 90 mins by in vitro autoradiography; assay type: ADME, tissue-based; conditions: 1.5 h; method in brief: as §1
[26] = Drug uptake in human hippocampus at 4 MBq/200 ml after 90 mins by in vitro autoradiography in presence of MAO-B inhibitor L-deprenyl; assay type: ADME, tissue-based; conditions: 1.5 h; method in brief: as §1
Brain = assay: Drug uptake in cynomolgus monkey brain at 168 MBq, iv by PET imaging; assay type: ADME, organism-based, Macaca fascicularis; conditions: in vivo; method in brief: as §2
[27] = Stability of the compound in PBS buffer at pH 7.4 up to 150 mins; assay type: physicochemical; conditions: pH 7.4, 2.5 h
[28] = Drug uptake in human basal ganglia at 4 MBq/200 ml after 90 mins by in vitro autoradiography in presence of MAO-B inhibitor L-deprenyl; assay type: ADME; conditions: 1.5 h; method in brief: as §1
Cortex [29] = assay: Drug uptake in human cortex at 4 MBq/200 ml after 90 mins by in vitro autoradiography; assay type: ADME, tissue-based; conditions: 1.5 h; method in brief: as §1
Cortex [30] = assay: Drug uptake in human cortex at 4 MBq/200 ml after 90 mins by in vitro autoradiography in presence of MAO-B inhibitor L-deprenyl; assay type: ADME, tissue-based; conditions: 1.5 h; method in brief: as §1
Cortex [31] = assay: Drug uptake in human cortex at 4 MBq/200 ml after 90 mins by in vitro autoradiography in presence of MAO-A ligand pirlindole; assay type: ADME, tissue-based; conditions: 1.5 h; method in brief: as §1
[32] = Drug uptake in human basal ganglia at 4 MBq/200 ml after 90 mins by in vitro autoradiography in presence of MAO-B inhibitor rasagiline; assay type: ADME; conditions: 1.5 h; method in brief: as §1
Cortex [33] = assay: Drug uptake in human cortex at 4 MBq/200 ml after 90 mins by in vitro autoradiography in presence of MAO-B inhibitor rasagiline; assay type: ADME, tissue-based; conditions: 1.5 h; method in brief: as §1
[34] = Drug uptake in human basal ganglia at 4 MBq/200 ml after 90 mins by in vitro autoradiography in presence of MAO-A ligand pirlindole; assay type: ADME; conditions: 1.5 h; method in brief: as §1
[35] = Drug uptake in human basal ganglia at 4 MBq/200 ml after 90 mins by in vitro autoradiography; assay type: ADME; conditions: 1.5 h; method in brief: as §1
[36] = biological target: T1, Amine oxidase [flavin-containing] A (Homo sapiens, UniProt P21397); assay: Inhibition of recombinant human MAO-A assessed as inhibition of kynuramine oxidation by spectrophotometry
T1 sequence (P21397 whole entry): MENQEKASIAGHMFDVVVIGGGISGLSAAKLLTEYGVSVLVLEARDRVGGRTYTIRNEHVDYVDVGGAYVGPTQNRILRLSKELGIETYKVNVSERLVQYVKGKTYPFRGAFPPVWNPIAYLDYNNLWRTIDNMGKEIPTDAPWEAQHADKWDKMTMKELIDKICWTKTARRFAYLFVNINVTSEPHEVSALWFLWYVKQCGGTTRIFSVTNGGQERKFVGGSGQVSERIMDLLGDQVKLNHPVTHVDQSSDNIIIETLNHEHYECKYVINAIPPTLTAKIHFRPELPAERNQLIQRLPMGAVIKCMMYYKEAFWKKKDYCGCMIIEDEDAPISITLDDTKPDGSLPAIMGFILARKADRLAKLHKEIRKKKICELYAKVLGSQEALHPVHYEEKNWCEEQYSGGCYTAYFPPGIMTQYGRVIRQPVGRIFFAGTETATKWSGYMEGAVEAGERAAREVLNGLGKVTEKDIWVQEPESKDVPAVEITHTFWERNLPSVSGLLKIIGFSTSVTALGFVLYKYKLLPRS

[37] = biological target: T2, Amine oxidase [flavin-containing] B (Homo sapiens, UniProt P27338); assay: Inhibition of recombinant human MAO-B assessed as inhibition of kynuramine oxidation by spectrophotometry
T2 sequence (P27338 whole entry): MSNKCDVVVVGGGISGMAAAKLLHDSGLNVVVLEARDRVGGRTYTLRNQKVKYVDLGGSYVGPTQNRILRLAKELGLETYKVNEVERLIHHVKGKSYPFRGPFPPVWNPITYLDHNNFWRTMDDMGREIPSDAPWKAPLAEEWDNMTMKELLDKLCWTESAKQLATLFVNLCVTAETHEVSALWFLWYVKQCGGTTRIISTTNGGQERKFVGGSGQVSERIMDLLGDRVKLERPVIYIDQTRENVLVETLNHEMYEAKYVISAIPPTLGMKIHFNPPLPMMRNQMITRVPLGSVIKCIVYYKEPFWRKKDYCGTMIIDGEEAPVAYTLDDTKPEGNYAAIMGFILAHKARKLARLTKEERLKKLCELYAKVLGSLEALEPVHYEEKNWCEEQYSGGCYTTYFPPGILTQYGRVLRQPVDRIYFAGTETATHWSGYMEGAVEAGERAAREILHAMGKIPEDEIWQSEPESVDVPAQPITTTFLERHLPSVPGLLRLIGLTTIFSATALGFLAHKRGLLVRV

C#CCN(C)[C@H](C[18F])CC(C)C
Drug uptake [1]: Not Active
Drug uptake [2]: Active
Drug uptake [3]: Not Active
Drug uptake [4]: Active
Drug uptake [5]: Not Active
Retention_time (Plasma [6]): 2 min
Retention_time (Plasma [7]): 3.4 min
Drug uptake [8]: Active
remaining at 2 h [9]: 12%
Drug uptake [10]: Not Active
Drug uptake [11]: Active
Drug uptake [12]: Active
Retention_time (Plasma [13]): 4.2 min
Drug uptake [14]: Active
Drug uptake [15]: Not Active
Retention_time (Plasma [16]): 3.7 min
Drug uptake [17]: Not Active
Drug uptake [18]: Not Active
Drug uptake [19]: Not Active
Drug uptake (Thalamus): Active
Drug uptake [20]: Not Active
remaining at 0.75 h [21]: 20%
Retention_time (Plasma [22]): 6.2 min
Drug uptake [23]: Active
Drug uptake [24]: Active
Drug uptake [25]: Active
Drug uptake [26]: Not Active
SUV (Brain): 250%

C#CCN(C)[C@H](C[19F])CC(C)C
Stability [27]: Stable

C#CCN(C)[C@H](C[18F])Cc1ccco1
Drug uptake [28]: Not Active
Drug uptake [2]: Active
Drug uptake [3]: Not Active
Drug uptake (Cortex [29]): Active
Drug uptake [8]: Active
Drug uptake (Cortex [30]): Not Active
Drug uptake [10]: Not Active
Drug uptake (Cortex [31]): Active
Drug uptake [32]: Not Active
Drug uptake [14]: Active
Drug uptake (Cortex [33]): Not Active
Drug uptake [20]: Not Active
Drug uptake [24]: Active
Drug uptake [34]: Active
Drug uptake [35]: Active
Drug uptake [26]: Not Active

C#CCN(C)[C@H](CF)Cc1ccco1
pIC50 [36]: < 5.70
pIC50 [37]: 6.68

C#CCN(C)[C@H](CF)CC(C)C
pIC50 [36]: < 5.70
pIC50 [37]: 6.88

C#CCN(C)[C@H](CF)CC(=C)C
pIC50 [36]: < 5.70
pIC50 [37]: 6.18

C#CCN(C)[C@H](C[19F])Cc1ccco1
Stability [27]: Stable
